Results on 1 compound are retold here after ChEMBL document CHEMBL3259611, “Suppression of inflammatory responses by handelin, a guaianolide dimer from Chrysanthemum boreale, via downregulation of NF-κB signaling and pro-inflammatory cytokine production” (J Nat Prod, 2014).

The subject of assay [1] is RAW264.7. Put plainly: Antiinflammatory activity in mouse RAW264.7 cells assessed as inhibition of LPS-induced iNOS protein expression at 20 uM after 16 hrs by Western blotting analysis relative to control. It counts as functional. The procedure, abridged: (§1)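 RAW 264.7 cells given LPS (1 μg/mL) with or without compound for 16 h. Cell lysates were Western blotted for iNOS and COX-2 (6−15% SDS-PAGE, PVDF, ECL detection). Performed in triplicate.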

Assay [2] concerns RAW264.7. Put plainly: Antiinflammatory activity in mouse RAW264.7 cells assessed as inhibition of LPS-induced iNOS protein expression at 40 uM after 16 hrs by Western blotting analysis relative to control. It counts as functional. The procedure, abridged:
as §1

In assay [3] the test system is RAW264.7. Put plainly: Inhibition of LPS-induced NFkappaB transcriptional activity in mouse RAW264.7 cells assessed as […] at 40 uM after 30 mins by Western blotting analysis relative to control. It counts as cell-based. The procedure, abridged:
(§2)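 Macrophages were exposed to compound for 30 min before LPS stimulation, with proteins extracted 30 min later. Nuclear extracts were prepared in Tris/KCl/NP-40 lysis buffer, then 420 mM NaCl buffer, and the cytosolic fraction was kept for IκB-α. Western blot on PVDF with ECL detection. Tests in triplicate; representative of three separate experiments.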
(In general: In western blotting, separated proteins are transferred to a membrane and probed.)

In assay [4] the test system is RAW264.7. Put plainly: Inhibition of LPS-induced NFkappaB transcriptional activity in mouse RAW264.7 cells assessed as reduction of phosphorylated IkappaB-alpha level at 10 uM after 30 mins by Western blotting analysis relative to control. It counts as cell-based. The procedure, abridged:
as §2

In assay [5] the test system is RAW264.7. Put plainly: Antiinflammatory activity in mouse RAW264.7 cells assessed as inhibition of LPS-induced iNOS mRNA expression at 40 uM after 5 hrs by RT-PCR analysis relative to control. The format is functional. The procedure, abridged: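 RAW 264.7 cells exposed to 1 μg/mL LPS with or without compound for 5 h. Total RNA was analysed by RT-PCR: 25−30 cycles with annealing at 55 °C. Products were separated on 2% agarose gel with SYBR-Safe staining. Experiments in triplicate.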

The target in assay [6] is T1, Nuclear factor NF-kappa-B p105 subunit (Mus musculus) (UniProt P25799).
T1 sequence (whole entry): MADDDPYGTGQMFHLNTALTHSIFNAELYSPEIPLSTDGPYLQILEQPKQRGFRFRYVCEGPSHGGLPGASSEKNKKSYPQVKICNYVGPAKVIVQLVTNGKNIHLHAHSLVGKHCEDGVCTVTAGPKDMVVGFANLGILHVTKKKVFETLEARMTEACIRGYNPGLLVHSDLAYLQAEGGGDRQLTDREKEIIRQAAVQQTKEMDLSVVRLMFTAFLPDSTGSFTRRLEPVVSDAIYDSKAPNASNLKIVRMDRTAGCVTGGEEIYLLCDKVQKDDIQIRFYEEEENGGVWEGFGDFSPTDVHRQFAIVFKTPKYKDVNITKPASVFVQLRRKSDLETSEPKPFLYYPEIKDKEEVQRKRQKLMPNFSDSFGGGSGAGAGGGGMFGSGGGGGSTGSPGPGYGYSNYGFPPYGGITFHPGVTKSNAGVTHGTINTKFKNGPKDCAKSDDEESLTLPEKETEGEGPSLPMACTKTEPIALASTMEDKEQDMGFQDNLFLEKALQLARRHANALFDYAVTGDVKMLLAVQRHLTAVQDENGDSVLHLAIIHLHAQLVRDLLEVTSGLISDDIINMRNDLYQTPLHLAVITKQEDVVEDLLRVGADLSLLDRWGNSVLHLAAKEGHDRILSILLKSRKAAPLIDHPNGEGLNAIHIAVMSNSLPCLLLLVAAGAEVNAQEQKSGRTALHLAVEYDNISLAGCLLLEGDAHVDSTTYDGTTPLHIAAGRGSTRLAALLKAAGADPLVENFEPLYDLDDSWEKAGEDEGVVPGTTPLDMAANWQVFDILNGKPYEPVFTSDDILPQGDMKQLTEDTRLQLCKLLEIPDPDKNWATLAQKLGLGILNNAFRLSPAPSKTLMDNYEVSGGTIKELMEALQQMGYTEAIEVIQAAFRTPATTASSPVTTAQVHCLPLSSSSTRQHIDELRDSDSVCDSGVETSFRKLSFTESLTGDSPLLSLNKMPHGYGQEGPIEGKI
Put plainly: Inhibition of LPS-induced NFkappaB P50 protein nuclear translocation in mouse RAW264.7 cells at 40 uM after 30 mins by Western blotting analysis relative to control. The format is cell-based. The procedure, abridged: as §2

The target in assay [7] is Transcription factor p65 (Mus musculus) (UniProt Q04207). Put plainly: Inhibition of LPS-induced NFkappaB P65 protein nuclear translocation in mouse RAW264.7 cells at 20 uM after 30 mins by Western blotting analysis relative to control. It counts as cell-based. The procedure, abridged: as §2
Chain of Transcription factor p65 (Mus musculus) (Q04207 whole entry): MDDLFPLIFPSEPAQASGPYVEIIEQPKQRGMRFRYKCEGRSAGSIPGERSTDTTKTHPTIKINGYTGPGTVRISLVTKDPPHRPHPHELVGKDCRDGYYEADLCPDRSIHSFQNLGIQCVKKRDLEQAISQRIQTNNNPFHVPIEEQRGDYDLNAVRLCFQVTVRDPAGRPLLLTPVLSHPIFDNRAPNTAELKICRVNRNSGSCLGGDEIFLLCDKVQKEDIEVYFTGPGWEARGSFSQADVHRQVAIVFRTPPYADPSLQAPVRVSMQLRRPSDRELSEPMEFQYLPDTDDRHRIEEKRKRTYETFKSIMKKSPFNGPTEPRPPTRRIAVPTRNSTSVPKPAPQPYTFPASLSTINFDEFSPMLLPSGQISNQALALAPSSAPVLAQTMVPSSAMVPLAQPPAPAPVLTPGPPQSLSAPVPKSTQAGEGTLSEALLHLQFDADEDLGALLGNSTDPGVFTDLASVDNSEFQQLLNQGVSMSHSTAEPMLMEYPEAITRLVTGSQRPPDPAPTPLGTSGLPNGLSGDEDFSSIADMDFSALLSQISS
The subject of assay [8] is RAW264.7. Put plainly: Antiinflammatory activity in mouse RAW264.7 cells assessed as inhibition LPS-induced TNF-alpha protein expression at 10 uM after 4 hrs by Western blotting analysis relative to control. The format is functional.
In assay [9] the test system is RAW264.7. Put plainly: Antiinflammatory activity in mouse RAW264.7 cells assessed as inhibition of LPS-induced iNOS protein expression after 16 hrs by Western blotting analysis. It counts as functional, cell-based.
Assay [10] relates to RAW264.7. Put plainly: Antiinflammatory activity in mouse RAW264.7 cells assessed as inhibition LPS-induced TNF-alpha mRNA expression at 20 uM after 4 hrs by RT-PCR analysis relative to control. The format is functional. The procedure, abridged: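 RAW 264.7 cells stimulated with LPS (1 μg/mL) with or without compound for 4 h. Total RNA was isolated and cytokine mRNA was analysed by RT-PCR: 94 °C 4 min, then 25−30 cycles of 94/55/72 °C for 30 s each, then 72 °C 5 min. Products were run on 2% agarose and stained with SYBR-Safe. Triplicate, representative of three experiments.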

The subject of assay [11] is RAW264.7. Put plainly: Antiinflammatory activity in mouse RAW264.7 cells assessed as inhibition of LPS-induced COX2 protein expression at 10 uM after 16 hrs by Western blotting analysis relative to control. The format is functional. The procedure, abridged:
as §1

Structures are written as SMILES. Active and inactive are the calls of the source. The rule behind the calls is not given here.

Consider `C=C1C(=O)O[C@@H]2[C@@H]3[C@@]4(C=C[C@@]3(C)[C@]3(C4)C(=O)O[C@@H]4[C@H]5C(C)=CC[C@H]5[C@](C)(O)C[C@H](OC(C)=O)[C@H]43)[C@](C)(O)CC[C@@H]12`, for which the “fold change (FC)” value was determined as 0.29 in the assay with RAW264.7 [1]; 0.13 in the assay with RAW264.7 [2]; 1.83 with RAW264.7 [3]; 0.58 in the assay on RAW264.7 [5]; 0.16 in [6]; 0.63 in assay [7]. Further, the figures for the “fold change (FC)” value with RAW264.7 [8], in the assay on RAW264.7 [10] and in the assay with RAW264.7 [11] were 0.9, 0.66 and 0.52, respectively. Also, in the assay on RAW264.7 [4], the inhibition entry was “Active”. The inhibition entry in the assay on RAW264.7 [9] was “Dose-dependent effect”.
